Measured values reported in ChEMBL document CHEMBL5357042, “Discovery of imidazo[1,2-b]pyridazine-containing TAK1 kinase inhibitors with excellent activities against multiple myeloma” (RSC Med Chem, 2024).
Activity calls are given as the source filed them. The rule behind the calls is not given here.

Assays:
[1] = biological target: T1, Mitogen-activated protein kinase kinase kinase 7 (Homo sapiens) (UniProt O43318); assay: Inhibition of TAK1 (unknown origin) at 500 nM by ADP-Glo kinase assay
T1 sequence (whole entry): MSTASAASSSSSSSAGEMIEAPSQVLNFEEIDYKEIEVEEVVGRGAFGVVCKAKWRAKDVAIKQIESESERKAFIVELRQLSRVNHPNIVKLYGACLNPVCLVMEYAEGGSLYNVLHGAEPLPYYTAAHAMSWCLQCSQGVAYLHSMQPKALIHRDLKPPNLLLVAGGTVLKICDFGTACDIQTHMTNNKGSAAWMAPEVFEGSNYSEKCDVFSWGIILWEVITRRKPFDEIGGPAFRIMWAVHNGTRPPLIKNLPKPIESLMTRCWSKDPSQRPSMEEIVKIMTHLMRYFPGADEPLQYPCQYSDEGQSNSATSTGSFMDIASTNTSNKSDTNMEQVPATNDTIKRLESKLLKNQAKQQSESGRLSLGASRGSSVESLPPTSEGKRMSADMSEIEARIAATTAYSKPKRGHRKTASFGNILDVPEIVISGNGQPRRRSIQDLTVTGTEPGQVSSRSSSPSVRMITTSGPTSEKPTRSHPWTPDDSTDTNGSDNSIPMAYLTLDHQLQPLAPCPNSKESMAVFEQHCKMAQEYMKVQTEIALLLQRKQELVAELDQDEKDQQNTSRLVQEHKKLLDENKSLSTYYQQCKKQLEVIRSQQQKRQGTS

[2] = biological target: T1, Mitogen-activated protein kinase kinase kinase 7 (Homo sapiens); assay: Inhibition of TAK1 (unknown origin) at 100 nM by ADP-Glo kinase assay
[3] = biological target: T1, Mitogen-activated protein kinase kinase kinase 7 (Homo sapiens); assay: Inhibition of TAK1 (unknown origin) at 20 nM by ADP-Glo kinase assay
MPC-11 [4] = assay: Cytotoxicity against mouse MPC-11 cells assessed as reduction in cell viability incubated for 72 hrs by CellTiter-Blue assay; format: functional
Procedure, shortened: (§1)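 H929 (RPMI, 10% heat-inactivated FBS) or MPC-11 (DMEM, 10% FBS) cells, under 10 passages, 37 °C, 5% CO₂; 4–5 × 10³ cells/well seeded, 24 h, then compound at various concentrations for 72 h. CellTiter-Blue added for 3 h, fluorescence ex/em 560/590 nm. Normalized to DMSO-treated cells; triplicate, mean and standard deviation.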

NCI-H929 = assay: Cytotoxicity against human NCI-H929 cells assessed as reduction in cell viability incubated for 72 hrs by CellTiter-Blue assay; format: functional; procedure, shortened: as §1
MPC-11 [5] = assay: Cytotoxicity against mouse MPC-11 cells assessed as reduction in cell viability at 200 nM incubated for 72 hrs by CellTiter-Blue assay; format: functional; procedure, shortened: as §1
MPC-11 [6] = assay: Cytotoxicity against mouse MPC-11 cells assessed as reduction in cell viability at 0.2 to 1 uM to incubated for 72 hrs by CellTiter-Blue assay; format: functional, cell-based; conditions: dose 0.2-1 µM; procedure, shortened: as §1
[7] = biological target: Mitogen-activated protein kinase kinase kinase 7 (Homo sapiens, UniProt O43318); assay: Inhibition of human TAK1 using casein as substrate in presence of [gamma-33P]-ATP by radiometric hotspot kinase assay
[8] = biological target: Mitogen-activated protein kinase kinase kinase 7 (Mus musculus) (UniProt Q62073); assay: Inhibition of TAK1 in mouse MPC-11 cells assessed as reduction in TAK1 phosphorylation at Ser412 residue at 0.1 to 0.5 uM incubated for 48 hrs by Western blot analysis; format: cell-based; conditions: dose 0.1-0.5 µM
Mitogen-activated protein kinase kinase kinase 7 (Mus musculus), sequence (Q62073 whole entry): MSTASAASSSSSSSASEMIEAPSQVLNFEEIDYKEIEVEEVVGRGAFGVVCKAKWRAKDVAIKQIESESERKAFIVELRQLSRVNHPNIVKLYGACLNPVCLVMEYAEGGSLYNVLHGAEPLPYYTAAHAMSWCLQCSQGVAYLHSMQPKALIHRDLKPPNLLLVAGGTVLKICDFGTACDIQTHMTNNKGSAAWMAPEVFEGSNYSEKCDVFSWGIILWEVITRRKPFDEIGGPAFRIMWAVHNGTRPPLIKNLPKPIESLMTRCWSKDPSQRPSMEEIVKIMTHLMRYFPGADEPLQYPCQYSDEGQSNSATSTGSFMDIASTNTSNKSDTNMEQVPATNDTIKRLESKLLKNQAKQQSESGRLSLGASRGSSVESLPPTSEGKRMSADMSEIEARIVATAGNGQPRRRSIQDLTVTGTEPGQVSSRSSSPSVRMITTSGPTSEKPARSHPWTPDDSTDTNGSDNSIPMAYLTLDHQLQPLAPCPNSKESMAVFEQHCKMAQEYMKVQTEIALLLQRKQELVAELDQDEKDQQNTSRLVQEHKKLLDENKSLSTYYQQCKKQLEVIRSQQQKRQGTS
Procedure, shortened: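 MPC-11 cells (0.5–1 × 10⁶/well) seeded, treated after 24 h for 48 h; DMSO control. BCA protein quantitation, 10% SDS-PAGE, PVDF; pTAK1, TAK1, β-actin antibodies overnight 4 °C, HRP secondaries 2 h 24 °C, chemiluminescence. Bands quantified relative to actin; duplicates, mean and standard deviation.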

Row | SMILES | inhibition [1] [%] | inhibition [2] [%] | also measured
1 | CCc1n[nH]c2ccc(-c3cnc4ccc(N5C[C@@H](C)O[C@@H](C)C5)nn34)cc12 | 100 | > 50 | inhibition [3]: > 50%; GI50 (MPC-11 [4]): 94 nM; GI50 (NCI-H929): 30 nM
2 | Cc1n[nH]c2ccc(-c3cnc4ccc(N5CCO[C@@H](C)C5)nn34)cc12 | 100 | > 50 | inhibition [3]: > 50%; inhibition (MPC-11 [5]): inactive; Activity (MPC-11 [6]): inactive
3 | Cc1n[nH]c2ccc(-c3cnc4ccc(N5CCOC(C)(C)C5)nn34)cc12 | 100 | > 50 | inhibition [3]: > 50%; GI50 (MPC-11 [4]): 126 nM; GI50 (NCI-H929): 24 nM; Activity (MPC-11 [6]): Active
4 | CCCn1/c(=N/C(=O)c2cccc(C(N)=O)c2)[nH]c2ccccc21 | – | – | IC50 [7]: 187 nM; GI50 (MPC-11 [4]): 8500 nM; GI50 (NCI-H929): 51000 nM
5 | Cc1nc2ccc(N3C[C@@H](C)O[C@@H](C)C3)nn2c1-c1ccc2[nH]nc(C)c2c1 | < 50 | – | –
6 | C[C@@H]1CN(c2ccc3ncc(-c4ccc(OC(F)(F)F)cc4)n3n2)C[C@H](C)O1 | < 50 | – | –
7 | C[C@@H]1CN(c2ccc3ncc(-c4ccc5c(c4)CC(=O)N5)n3n2)C[C@H](C)O1 | < 50 | – | –
8 | COCCN1CCN(c2ccc3ncc(-c4ccc5[nH]nc(C)c5c4)n3n2)CC1 | > 50 | 46 | –
9 | Cc1n[nH]c2ccc(-c3cnc4cccnn34)cc12 | – | 26 | –
10 | Cc1n[nH]c2ccc(-c3cnc4ccc(N5CC6CCC(C5)O6)nn34)cc12 | > 50 | > 50 | inhibition [3]: > 50%; GI50 (MPC-11 [4]): 131 nM; GI50 (NCI-H929): 33 nM; Activity (MPC-11 [6]): Active
11 | C[C@@H]1CN(c2ccc3ncc(-c4ccc(S(N)(=O)=O)cc4)n3n2)C[C@H](C)O1 | < 50 | – | –
12 | Cc1n[nH]c2ccc(-c3cnc4ccc(N5CCOCC5)nn34)cc12 | > 50 | 91 | –
13 | Cc1n[nH]c2ccc(-c3cnc4ccc(N5C[C@H]6C[C@@H]5CO6)nn34)cc12 | > 50 | > 50 | inhibition [3]: > 50%; GI50 (MPC-11 [4]): 155 nM; GI50 (NCI-H929): 71 nM; Activity (MPC-11 [6]): Active
14 | C[C@@H]1CN(c2ccc3ncc(-c4cccc5[nH]ncc45)n3n2)C[C@H](C)O1 | < 50 | – | –
15 | C[C@@H]1CN(c2ccc3ncc(-c4ccc(C(F)(F)F)cc4)n3n2)C[C@H](C)O1 | < 50 | – | –
16 | Cc1n[nH]c2ccc(-c3cnc4ccc(N5C[C@@H](C)O[C@H](C)C5)nn34)cc12 | > 50 | > 50 | inhibition [3]: > 50%; Activity (MPC-11 [6]): Active
17 | Cc1n[nH]c2ccc(-c3cnc4ccc(N5CCO[C@H](C)C5)nn34)cc12 | > 50 | > 50 | inhibition [3]: > 50%; inhibition at 0.2 µM (MPC-11 [5]): ~50%; Activity (MPC-11 [6]): Active
18 | C[C@@H]1CN(c2ccc3ncc(-c4ccc(CC#N)cc4)n3n2)C[C@H](C)O1 | < 50 | – | –
19 | C[C@@H]1CN(c2ccc3ncc(-c4ccc(C(N)=O)cc4)n3n2)C[C@H](C)O1 | 74 | < 50 | –
20 | Cc1n[nH]c2ccc(-c3cnc4ccc(N5C[C@@H]6C[C@H]5CO6)nn34)cc12 | > 50 | > 50 | inhibition [3]: > 50%; GI50 (MPC-11 [4]): 101 nM; GI50 (NCI-H929): 45 nM; Activity (MPC-11 [6]): Active
21 | C[C@@H]1CN(c2ccc3ncc(-c4ccc5c(cnn5C)c4)n3n2)C[C@H](C)O1 | < 50 | – | –
22 | Cc1n[nH]c2ccc(-c3cnc4ccc(N5C[C@@H](C)O[C@@H](C)C5)nn34)cc12 | 100 | 95 | inhibition [3]: > 50%; GI50 (MPC-11 [4]): 72 nM; GI50 (NCI-H929): 87 nM; inhibition [8]: Active
23 | CNC(=O)c1ccc(-c2cnc3ccc(N4C[C@@H](C)O[C@@H](C)C4)nn23)cc1 | < 50 | – | –
24 | C[C@@H]1CN(c2ccc3ncc(-c4ccc(F)c(C#N)c4)n3n2)C[C@H](C)O1 | < 50 | – | –

Second part, led by results:

Row | inhibition [1] [%] | inhibition [2] [%] | SMILES | also measured
25 | < 50 | – | C[C@@H]1CN(c2ccc3ncc(-c4ccc(Cl)cc4)n3n2)C[C@H](C)O1 | –
26 | < 50 | – | C[C@@H]1CN(c2ccc3ncc(-c4cccc(S(C)(=O)=O)c4)n3n2)C[C@H](C)O1 | –
27 | < 50 | – | C[C@@H]1CN(c2ccc3ncc(-c4ccccc4)n3n2)C[C@H](C)O1 | –
28 | < 50 | – | C[C@@H]1CN(c2ccc3ncc(-c4ccc(C#N)cc4)n3n2)C[C@H](C)O1 | –
29 | < 50 | – | C[C@@H]1CN(c2ccc3ncc(-c4ccncc4)n3n2)C[C@H](C)O1 | –
30 | < 50 | – | C[C@@H]1CN(c2ccc3ncc(-c4ccc(F)cc4)n3n2)C[C@H](C)O1 | –
31 | > 50 | > 50 | C[C@@H]1CN(c2ccc3ncc(-c4ccc5cn[nH]c5c4)n3n2)C[C@H](C)O1 | –
32 | < 50 | – | C[C@@H]1CN(c2ccc3ncc(-c4cccc(C#N)c4)n3n2)C[C@H](C)O1 | –
33 | > 50 | > 50 | C[C@@H]1CN(c2ccc3ncc(-c4ccc5cnn(C)c5c4)n3n2)C[C@H](C)O1 | –
34 | > 50 | > 50 | C[C@@H]1CN(c2ccc3ncc(-c4ccc5[nH]ncc5c4)n3n2)C[C@H](C)O1 | –
35 | < 50 | – | C[C@@H]1CN(c2ccc3ncc(-c4cccnc4)n3n2)C[C@H](C)O1 | –
